APJ antag: antagonists of human apelin receptor APJ, primary screen, CHO-K1 cells, beta-arrestin complementation, luminescence; P35414; inhibition, % at 20 µM; hit rate 0.32% among 330,000; AID 2521, 2010;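 active means inhibition above about 40% at 20 µM, limit read from the data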;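 further: cells challenged with 10 nM apelin-13 agonist together with compound; plate controls were apelin-13 plus DMSO wells for no effect and DMSO wells lacking apelin-13 for full effect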
EBI2 block: EBI2 receptor antagonists, beta-arrestin recruitment, primary screen, cell-based, luminescence, 7a,25-OHC stimulation, uHTS; G-protein coupled receptor 183 (Homo sapiens), P32249; 7a,25-OHC stimulated; inhibition, % at 5 µM; hit rate 0.81% among 360,000; in the data active means inhibition above about 38%;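 further: enzyme fragment complementation signal reports receptor beta-arrestin coupling in cells; 0% = agonist plus DMSO wells and 100% = wells without agonist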
APJ agonist: agonists of human apelin receptor APJ, primary screen, CHO-K1 cells, PathHunter beta-arrestin, luminescence; 0% DMSO wells, 100% apelin; P35414; AID 2520, 2010; hit rate 0.11% among 330,000; activation, % at 20 µM;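 active means activation more than six SD over the plate average, tested at 20 µM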;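 further: 0% = DMSO alone and 100% = apelin-13 at 10 nM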
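assay system = CHO-K1 APJ beta-arrestin complementation cell line | input = cell density 1000 per well | dosing = compound 20 µM once, DMSO 1% | timing = compound 90 min 25 °C, reagent 1 h | measured by = luminescence from split beta-galactosidase complementation, Galacton Star/Emerald II substrate | read-out basis = APJ agonist activity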
CCR6 antag: CCR6 receptor antagonists, primary screen, cell-based, CHO-K1, luminescence, beta-arrestin, uHTS; AID 493098, 2011; CHO-K1 CCR6 PathHunter beta-arrestin, CCL20-stimulated; inhibition, % at 20 µM; hit rate 0.49% among 340,000;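 active means compounds whose inhibition of the agonist-driven luminescence signal at 20 µM reaches about 50%, limit read from the data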;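 further: cells stimulated with CCL20 at 14 nM final; plate controls were DMSO with CCL20 for no effect and DMSO without agonist for full effect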
CXCR6 inh: CXCR6 receptor inhibitors, primary screen, cell-based, beta-arrestin, luminescence, CHO-K1 PathHunter, 1536-well; C-X-C chemokine receptor type 6 (Homo sapiens), O00574; inhibition, % at 20 µM; hit rate 0.36% among 360,000; AID 602244, 2012; in the data active means inhibition above about 34%, passing the limit was not always enough;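 further: antagonist mode with CXCL16 agonist at 10 nM final; 0% = 10 nM CXCL16 with DMSO and 100% = unstimulated wells without agonist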
Target sequence (O00574 whole entry, looked up): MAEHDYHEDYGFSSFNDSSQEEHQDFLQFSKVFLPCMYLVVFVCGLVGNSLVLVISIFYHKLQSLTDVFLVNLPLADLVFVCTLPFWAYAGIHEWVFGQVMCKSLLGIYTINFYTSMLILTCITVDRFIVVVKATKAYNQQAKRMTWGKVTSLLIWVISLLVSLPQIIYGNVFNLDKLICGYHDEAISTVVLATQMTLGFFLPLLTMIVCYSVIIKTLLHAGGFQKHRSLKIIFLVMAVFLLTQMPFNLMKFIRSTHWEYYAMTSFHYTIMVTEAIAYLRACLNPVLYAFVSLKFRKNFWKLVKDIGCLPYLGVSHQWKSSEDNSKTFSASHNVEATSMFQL
EBI2 conf: EBI2 antagonist hit retest, beta-arrestin, confirmation, cell-based, single concentration, luminescence, 7a,25-OHC stimulation; 7a,25-OHC antagonism; shares compounds with EBI2 block; hit rate 29% among 2,400; inhibition, % at 5 µM;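 active means inhibition of at least 50%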
EBI2 agonist: EBI2 agonist activity of antagonist hits, confirmation, counter-screen for EBI2 antagonist project, cell-based, single concentration, agonist mode, luminescence | AID 652000, 2013 | shares compounds with EBI2 block | 2,400 tested, under 10 active | activation, % at 5 µM | EBI2-expressing cells, 60 min; 0% vehicle, 100% 7α,25-dihydroxycholesterol control;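 active means activation of at least 50%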
bGal counter: E. coli beta-galactosidase enzyme inhibition, confirmation, counter-screen for EBI2 antagonist project, biochemical, luminescence, single concentration; inhibition, % at 5 µM; purified beta-galactosidase, luminescent Galacton Star, 15 min; shares compounds with EBI2 block; hit rate 1% among 2,400;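 active means replicate-average signal at least 3 plate SD below neutral wells, shown as high inhibition, flagging enzyme-inhibiting false positives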;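 further: 0% = DMSO wells with enzyme and 100% = wells lacking enzyme; higher means stronger loss of beta-gal luminescence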
An asterisk follows results filed as active; · = no result given. Most compounds without a hit are left out; they make up all but 1.5% or so of the library.

SMILES | APJ antag | EBI2 block | APJ agonist | CCR6 antag | CXCR6 inh | EBI2 conf | EBI2 agonist | bGal counter
COc1cc2c(cc1NC(=O)c1ccc(C)c([N+](=O)[O-])c1)oc1ccccc12 | 13 | 0 | 1 | -1 | -1 | · | · | ·
Cn1nnc2c(sc3nc(N4CCOCC4)c4c(c32)CCCC4)c1=O | 13 | 49* | -4 | 3 | 9 | 38 | -1 | -19
O=C(CC(=O)N/N=C/c1c(Cl)cccc1Cl)NCc1cccnc1 | -18 | 5 | -7 | -3 | 0 | · | · | ·
COc1ccc(CC(=O)Nc2cc(S(=O)(=O)N3CCOCC3)ccc2N2CCCC2)c(OC)c1 | · | -19 | · | 0 | 2 | · | · | ·
Cc1cccc(N2CCN(C(=O)NCc3ccc(F)cc3)CC2)c1C | -25 | 58* | -3 | 9 | 0 | 43 | 1 | 4
O=S(=O)(NCC1(N2CCOCC2)CCCCC1)c1ccc(F)c(F)c1F | 10 | 4 | -1 | -2 | 1 | · | · | ·
COc1cc(OC)cc(-c2c(-c3cccs3)c3cc(-c4ccc(C(N)=O)cc4)ccc3n2C)c1 | 0 | 34 | 3 | 2 | 8 | · | · | ·
CCCC1NC(=O)c2cc3ccccc3cc2-n2c1nc1ccc(C)cc1c2=O (configuration not stated) | · | 57* | · | · | -8 | 44 | 2 | 7
Cc1[nH]c(-c2ccc(F)cc2)cc1C(=O)N1CCN(c2ccc(Cl)cc2)CC1 | 0 | 73* | 1 | -4 | -16 | 47 | 0 | -6
O=C(c1cc2ccccc2o1)N1CCN(c2ncccn2)CC1 | -1 | 59* | -4 | 5 | -2 | 34 | -1 | -11
CCc1nc2ccc(C(=O)NCCOc3ccc(OC)cc3)cn2c1N(CC)CCOC | · | 45* | · | · | -3 | 37 | 2 | 0
COC(=O)c1cc(=O)n(Cc2ccc3c(c2)OCO3)c(=Nc2ccc(F)cc2)s1 | 4 | 66* | -5 | 11 | 7 | 34 | 1 | 6
CCOC(=O)C1(Cc2cccc(OC)c2)CCCN(Cc2cc(OC)c(O)c(OC)c2)C1 (configuration not stated) | -31 | 82* | 2 | -10 | -13 | 58* | -1 | -4
Cc1cc(C2=CC(=O)C[C@H](c3ccc(F)cc3)C2)ccc1F | · | 49* | · | · | -8 | 27 | 0 | 6
Cc1cc(SCC(=O)N/N=C/c2cccnc2)nc2c(C)cccc12 | 11 | 65* | -3 | 0 | -12 | 23 | 1 | 7
Cc1ccc2nc3n(c(=O)c2c1)-c1ccc(Cl)cc1C(=O)NC3Cc1ccccc1 (configuration not stated) | 10 | · | -2 | · | · | · | · | ·
O=C(c1cc2ccccc2o1)N1CCN(C/C=C/c2ccccc2)CC1 | -7 | 86* | -4 | 8 | -4 | 59* | 0 | -10
CC(C)C(=O)N1CCC1(C)C(=O)Nc1cccc(Oc2ccccc2)c1 (configuration not stated) | · | 2 | · | · | 5 | · | · | ·
CCOc1ccc(CC(=O)N/N=C/c2cccnc2)cc1OCC | 4 | 3 | 10 | 2 | 4 | · | · | ·
COc1ccc(Cn2c(=O)[nH]c3cc(C(=O)N4CCN(Cc5ccccc5)CC4)ccc3c2=O)cc1 | -6 | 3 | 5 | -9 | 1 | · | · | ·
O=C(NC1=C(Nc2ccc(Cl)cc2)C(=O)c2ccccc2C1=O)c1ccccc1 | -55 | -14 | 3 | 6 | 0 | · | · | ·
O=S(=O)(Nc1cccnc1)c1cccc(C(F)(F)F)c1 | -9 | 6 | -2 | 0 | 0 | · | · | ·
C(=C\c1ccccc1)/CN1CCN(C(c2cc3ccccc3o2)c2nnnn2-c2ccc3c(c2)OCCO3)CC1 (configuration not stated) | · | 38 | · | · | 11 | · | · | ·
CCN(CC)S(=O)(=O)c1ccc(N2CCCCC2)c(NC(=O)/C(C#N)=C/c2ccc(OC)cc2)c1 | -9 | 42* | -1 | 12 | -5 | 41 | 1 | -1
CCCOc1ccc(C(=O)N2CCN(Cc3ccc4c(c3)OCO4)CC2)cc1 | -15 | 78* | -3 | 19 | 2 | 54* | -1 | -10
CN(Cc1ccccc1)C(=O)COC(=O)COc1ccc(Cl)cc1 | 2 | 2 | 2 | 3 | -4 | · | · | ·
